Assay outcomes as filed in PubChem BioAssay.
Only some compounds are listed: those with a hit (about 5.9% of all), similar ones and a draw of the others.
GASC1 inh: inhibitors of GASC-1 (KDM4C) histone demethylase, primary screen, biochemical, single concentration HTS | Lysine-specific demethylase 4C (Homo sapiens), Q9H3R0 | GST-KDM4C 2-372, H3K9me3 peptide, LANCE TR-FRET | inhibition, % at 12.5 µM | hit rate 0.15% among 96,000 | AID 720574, 2013;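 active means mean replicate inhibition above about 25%, with at least 55% of replicates also reaching it, limit read from the data, passing the limit was not always enough; inconclusive means only one of those two conditions met; inactive means neither condition met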
Target sequence (Q9H3R0 2-372 limits assumed): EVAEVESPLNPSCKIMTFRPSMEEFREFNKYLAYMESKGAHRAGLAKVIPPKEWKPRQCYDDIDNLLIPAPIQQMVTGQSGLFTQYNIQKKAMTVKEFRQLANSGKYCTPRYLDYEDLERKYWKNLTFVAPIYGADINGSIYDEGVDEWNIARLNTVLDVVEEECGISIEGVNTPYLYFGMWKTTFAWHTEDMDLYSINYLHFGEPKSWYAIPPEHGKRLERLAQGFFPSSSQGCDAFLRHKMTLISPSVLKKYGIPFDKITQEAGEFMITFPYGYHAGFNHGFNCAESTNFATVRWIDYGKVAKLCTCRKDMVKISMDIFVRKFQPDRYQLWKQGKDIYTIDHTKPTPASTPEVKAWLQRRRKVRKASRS
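Material: GST-tagged GASC-1 (JMJD2C) catalytic fragment, aa 2-372. Input: enzyme final amount 10 nM. Medium: HEPES buffer, pH 7.5, plus ascorbate. Reagent: H3K9me3 peptide substrate, Fe(II), 2-oxoglutarate. Doses: single dose. Times: reaction 30 min RT, detection step 1 h RT. Measured by: LANCE TR-FRET. Evaluation: Fall in 671/618 emission ratio as inhibition.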
Pf Dd2 inh: P. falciparum Dd2 growth inhibitors, primary screen, SYBR Green fluorescence, single dose replicates. activity change, % at 10 µM. hit rate 2.3% among 94,000. AID 1159554, 2015. 72 h; hits give low values; in the data active means activity change below about -80%; inconclusive means no clear call, values can overlap the other calls
T cruzi growth-1: T. cruzi intracellular proliferation inhibitors, primary screen, cell-based, beta-gal Tulahuen parasites, NIH3T3 host, luminescence; T. cruzi beta-gal in NIH3T3, GalScreen luminescence, 90 h; inhibition, % at 8.34 µM; hit rate 5.9% among 77,000; AID 624255, 2012;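 active means mean inhibition above about 93%, with at least 55% of replicates each passing it, limit read from the data, passing the limit was not always enough; inconclusive means only one of those two conditions holds; inactive means neither condition holds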
IDH1 mut inh: inhibitors of IDH1 R132H reductase, primary screen, biochemical, plate reader, single point. hit rate 0.18% among 70,000. Isocitrate dehydrogenase [NADP] cytoplasmic (Homo sapiens), O75874. diaphorase/resazurin fluorescence, 60 min. inhibition, % at 10 µM; in the data active means inhibition above about 34%; inconclusive means no clear call, values can overlap the other calls; inactive means below about 11%
Target sequence (O75874 whole entry R132H): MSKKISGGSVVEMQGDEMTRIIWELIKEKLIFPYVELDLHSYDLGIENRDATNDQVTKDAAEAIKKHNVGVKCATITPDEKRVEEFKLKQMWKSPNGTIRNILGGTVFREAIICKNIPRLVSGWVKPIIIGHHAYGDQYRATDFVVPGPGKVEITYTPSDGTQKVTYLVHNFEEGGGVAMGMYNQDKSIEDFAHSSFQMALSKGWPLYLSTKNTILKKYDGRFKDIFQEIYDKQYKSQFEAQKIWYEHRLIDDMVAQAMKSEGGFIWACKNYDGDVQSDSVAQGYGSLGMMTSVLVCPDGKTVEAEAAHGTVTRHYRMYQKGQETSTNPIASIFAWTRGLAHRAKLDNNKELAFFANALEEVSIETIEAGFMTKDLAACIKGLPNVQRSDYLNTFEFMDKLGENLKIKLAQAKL
T cruzi growth-2: T. cruzi intracellular proliferation inhibitors, confirmation, cell-based, NIH3T3 host, beta-gal parasite, luminescence, cherry-pick; shares compounds with T cruzi growth-1; T. cruzi beta-gal in NIH3T3, GalScreen luminescence, 90 h; inhibition, % at 8.35 µM; hit rate 72% among 5,600; AID 651739, 2012;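 active means mean replicate inhibition above about 95% and at least 55% of replicates individually reaching it, limit read from the data; inconclusive means only one of the two criteria is met; inactive means neither criterion is met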
T cruzi growth-3: inhibitors of intracellular T. cruzi replication, confirmation, NIH3T3 host cells, beta-gal parasites, cherry-pick, set 2; shares compounds with T cruzi growth-1; AID 651740, 2012; inhibition, % at 2.09 µM; hit rate 21% among 5,600; T. cruzi beta-gal in NIH3T3, GalScreen luminescence, 90 h;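 active means mean inhibition above about 95%, with at least 55% of replicates also reaching it, limit read from the data; inconclusive means meets just one of the two conditions; inactive means meets neither condition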
3T3 cytotox: cytotoxicity in mouse NIH/3T3 fibroblasts, confirmation, cytotoxicity control for T. cruzi proliferation inhibitor project, cell-based, cherry-pick, single point. shares compounds with T cruzi growth-1. cytotoxicity (signal decrease), % at 8.35 µM. NIH/3T3 viability, CellTiter-Glo ATP luminescence, 90 h. hit rate 14% among 5,600;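 active means mean signal decrease across replicates above about 35% based on untreated-well scatter, with enough replicates individually passing, limit read from the data; inconclusive means no rule stated though some were filed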
3T3 cytotox 2: NIH/3T3 fibroblast cytotoxicity, confirmation, cytotoxicity control, cell-based, cherry-pick, single point, set 2 | shares compounds with T cruzi growth-1 | NIH/3T3 viability, CellTiter-Glo ATP luminescence, 90 h | inhibition, % at 24.9 µM | hit rate 56% among 5,600;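 active means mean loss of cell viability signal at or above a set limit, and enough replicates individually reaching it; inconclusive means meets only the mean limit or only the replicate share; inactive means meets neither condition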
Large screens that a line does not name were inactive (follow-up assays come after a bar, where shown).

C[C@@H]1CCCCO[C@@H](CN(C)C(=O)Nc2ccc3c(c2)OCO3)[C@H](C)CN([C@H](C)CO)C(=O)c2cc(NC(=O)Nc3ccc(F)cc3)ccc2O1	T cruzi growth-1 102 | T cruzi growth-2 104 | T cruzi growth-3 inactive | 3T3 cytotox inactive | 3T3 cytotox 2 inactive
CO[C@@H]1CN(C)C(=O)c2cc(NS(=O)(=O)c3ccccc3F)ccc2OC[C@@H](C)NC[C@H]1C	none
C[C@@H]1CN([C@@H](C)CO)C(=O)c2cc(NC(=O)Nc3ccc4c(c3)OCO4)ccc2O[C@@H](C)CCCCO[C@H]1CN(C)C(=O)C1CCCCC1	none (no result: IDH1 mut inh)
C[C@H](CO)N1C[C@H](C)[C@H](CN(C)Cc2ccccc2C(=O)O)Oc2cc(C#CC3CCCC3)ccc2S1(=O)=O	none (no result: T cruzi growth-1)
C[C@H](CO)N1C[C@H](C)[C@H](CN(C)C(=O)NC2CCCCC2)Oc2ncc(C#Cc3ccccc3)cc2C1=O	T cruzi growth-1 97.6 (no result: GASC1 inh) | T cruzi growth-2 105.5 | T cruzi growth-3 inactive | 3T3 cytotox 41.1 | 3T3 cytotox 2 57.7
Cc1ccc(S(=O)(=O)Nc2cccc3c2O[C@@H](CN(C)C(=O)Nc2ccc4c(c2)OCO4)[C@H](C)CN([C@H](C)CO)C3=O)cc1	none (no result: IDH1 mut inh)
CC=Cc1ccc2n(c1=O)C[C@@H]1[C@@H](CO)[C@H](C(=O)NCCc3ccncc3)N(CCC(F)(F)F)[C@H]21 (mixture of isomers)	T cruzi growth-1 108 (no result: IDH1 mut inh) | T cruzi growth-2 inactive | T cruzi growth-3 inactive | 3T3 cytotox inactive | 3T3 cytotox 2 inactive
COCC(=O)N1[C@H](C#N)[C@H](c2ccc(C#Cc3ccccc3F)cc2)[C@H]1CO	T cruzi growth-1 106 (no result: IDH1 mut inh) | T cruzi growth-2 99 | T cruzi growth-3 inactive | 3T3 cytotox inactive | 3T3 cytotox 2 inconclusive
C[C@H]1CN([C@@H](C)CO)C(=O)Cc2cc(N(C)C)ccc2O[C@@H]1CN(C)Cc1ccc(C(F)(F)F)cc1	T cruzi growth-1 119 | T cruzi growth-2 111 | T cruzi growth-3 inactive | 3T3 cytotox inactive | 3T3 cytotox 2 inactive
C[C@@H]1CN([C@H](C)CO)S(=O)(=O)c2ccc(-c3ccncc3)cc2O[C@@H]1CN(C)Cc1cccnc1	none (no result: GASC1 inh, IDH1 mut inh)
C[C@H]1CCCCO[C@@H](CN(C)S(=O)(=O)c2ccccc2)[C@@H](C)CN([C@@H](C)CO)C(=O)c2cc(N(C)C)ccc2O1	T cruzi growth-1 107 | T cruzi growth-2 inactive | T cruzi growth-3 inactive | 3T3 cytotox inactive | 3T3 cytotox 2 inactive
CCN(C[C@@H]1[C@@H](c2ccccc2)[C@@H](CO)N1C(=O)C1CC1)C(=O)NC1CCCC1	none (no result: IDH1 mut inh)
C[C@H](CO)N1C[C@H](C)[C@H](CN(C)C(=O)C2CCC2)Oc2cc(-c3ccncc3)ccc2S1(=O)=O	none (no result: IDH1 mut inh)
C[C@@H]1CCCCO[C@@H](CN(C)S(=O)(=O)c2ccc(F)cc2)[C@@H](C)CN([C@@H](C)CO)C(=O)c2cc(NC(=O)Nc3ccc(C(F)(F)F)cc3)ccc2O1	none (no result: IDH1 mut inh)
O=C(C[C@H]1C[C@@H]2c3cc(NC(=O)CC4CC4)ccc3O[C@@H]2[C@H](CO)O1)NCC(F)(F)F	none
COCC#Cc1ccc2c(c1)O[C@@H](CN(C)Cc1ccccc1)[C@H](C)CN([C@H](C)CO)S2(=O)=O	T cruzi growth-1 108.5 | T cruzi growth-2 inactive | T cruzi growth-3 inactive | 3T3 cytotox 53.2 | 3T3 cytotox 2 105.5
C[C@H](CO)N1C[C@H](C)[C@@H](CN(C)Cc2cccc(F)c2)Oc2cc(C#Cc3ccccn3)ccc2S1(=O)=O	T cruzi growth-1 117 | T cruzi growth-2 inactive | T cruzi growth-3 112 | 3T3 cytotox inactive | 3T3 cytotox 2 inactive
O=C(Nc1ccccc1F)N1C[C@H]2[C@@H](c3ccccc31)[C@H](CO)N2C(=O)C1CCOCC1	none (no result: IDH1 mut inh)
Cc1ccc(S(=O)(=O)N(C)C[C@H]2Oc3ncc(C#CCC(C)C)cc3C(=O)N([C@@H](C)CO)C[C@H]2C)cc1	T cruzi growth-1 105 | T cruzi growth-2 104 | T cruzi growth-3 inactive | 3T3 cytotox inactive | 3T3 cytotox 2 93
COCC#Cc1ccc([C@@H]2[C@@H](CO)N3CCCCN(Cc4cncnc4)C[C@H]23)cc1	T cruzi growth-1 102.8 (no result: IDH1 mut inh) | T cruzi growth-2 inactive | T cruzi growth-3 inactive | 3T3 cytotox inactive | 3T3 cytotox 2 64.7
O=C(Nc1ccc(F)cc1)N1CCCCN2[C@H](C1)[C@H](c1ccc(-c3cccc(F)c3)cc1)[C@@H]2CO	T cruzi growth-1 116 (no result: IDH1 mut inh) | T cruzi growth-2 109 | T cruzi growth-3 inactive | 3T3 cytotox inactive | 3T3 cytotox 2 79
C/C=C/c1ccc([C@@H]2[C@@H](CN(C)S(C)(=O)=O)N(C(=O)CC)[C@H]2CO)cc1	none (no result: IDH1 mut inh)
Cc1ccccc1-c1cnc2c(c1)C(=O)N([C@H](C)CO)C[C@H](C)[C@@H](CN(C)Cc1ccccc1F)O2	none
CN(C)c1ccc2c(c1)[C@@H]1C[C@H](CC(=O)NCc3ccc(-c4ccccc4)cc3)O[C@@H](CO)[C@@H]1O2	none
C[C@@H]1CN([C@@H](C)CO)S(=O)(=O)c2ccc(C3=CCCCC3)cc2O[C@H]1CN(C)Cc1ccccc1	T cruzi growth-1 121.2 | T cruzi growth-2 inactive | T cruzi growth-3 110.4 | 3T3 cytotox 82.8 | 3T3 cytotox 2 103.6
C[C@@H]1CCCCO[C@H](CN(C)C(=O)Nc2ccc(C(F)(F)F)cc2)[C@H](C)CN([C@H](C)CO)C(=O)c2cc(NC(=O)c3ccncc3)ccc2O1	T cruzi growth-1 103 (no result: IDH1 mut inh) | T cruzi growth-2 114 | T cruzi growth-3 inactive | 3T3 cytotox inactive | 3T3 cytotox 2 42
C[C@@H]1CN([C@@H](C)CO)C(=O)c2cc(C#CC3CCCCC3)cnc2O[C@@H]1CN(C)C(=O)NC1CCCC1	T cruzi growth-1 100.1 | T cruzi growth-2 106.6 | T cruzi growth-3 inactive | 3T3 cytotox inactive | 3T3 cytotox 2 99.6
COc1ccccc1C#Cc1ccc2c(c1)O[C@H](CN(C)Cc1cccnc1)[C@@H](C)CN([C@@H](C)CO)S2(=O)=O	none (no result: T cruzi growth-1)
C[C@H](CO)N1C[C@H](C)[C@@H](CN(C)C(=O)Nc2ccc(C(F)(F)F)cc2)Oc2ccc(NC(=O)Cc3ccccc3)cc2CC1=O	none
C[C@@H]1CN([C@@H](C)CO)C(=O)Cc2cc(NC(=O)c3ccncc3)ccc2O[C@@H]1CN(C)Cc1ccc(Oc2ccccc2)cc1	none (no result: IDH1 mut inh)
